In paper PMC12219203 (Nature Communications, 2025):

Columns and labels:
mTLR2 = mTLR2 (Mus musculus, UniProt Q9QUN7); assay: HEK-Blue mTLR2 SEAP reporter assay; assay type: cell-based; details: GM 2, 1, 0.5 mM, 24 h, n = 6
Procedure, shortened: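 HEK-Blue mTLR2 cells were seeded at 50,000 cells/well in complete DMEM. After 6 h the medium was changed to serum-free DMEM and test compound was added for 24 h. Secreted SEAP was read by mixing supernatant 1:4 with Quanti-Blue, incubating 6 h at 37 °C and measuring absorbance at 620 nm. Values were blanked against water-treated wells.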

Tlr4-/- BMDMs [1] = assay: RNAseq of Tlr4-/- BMDMs; assay type: cell-based, mouse; details: GM 8 mM, 24 h, n = 3
Procedure, shortened: (§1)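 BMDMs were differentiated 6 days from mouse bone marrow with GM-CSF or L929 supernatant at 800,000 cells/well, switched to serum-free IMDM and stimulated 24 h; MDP 0.4 mM was run alongside. Total RNA was extracted for RNAseq. Differentially expressed genes were called at p < 0.01 and logFC > 1 and plotted as mean heatmaps; n = 3.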

mTLR4 = mTLR4 (Mus musculus, UniProt Q9JHF9+Q9QUK6); assay: HEK-Blue mTLR4 SEAP reporter assay; assay type: cell-based; details: 24 h
mTLR4, sequence (Q9QUK6 26-835): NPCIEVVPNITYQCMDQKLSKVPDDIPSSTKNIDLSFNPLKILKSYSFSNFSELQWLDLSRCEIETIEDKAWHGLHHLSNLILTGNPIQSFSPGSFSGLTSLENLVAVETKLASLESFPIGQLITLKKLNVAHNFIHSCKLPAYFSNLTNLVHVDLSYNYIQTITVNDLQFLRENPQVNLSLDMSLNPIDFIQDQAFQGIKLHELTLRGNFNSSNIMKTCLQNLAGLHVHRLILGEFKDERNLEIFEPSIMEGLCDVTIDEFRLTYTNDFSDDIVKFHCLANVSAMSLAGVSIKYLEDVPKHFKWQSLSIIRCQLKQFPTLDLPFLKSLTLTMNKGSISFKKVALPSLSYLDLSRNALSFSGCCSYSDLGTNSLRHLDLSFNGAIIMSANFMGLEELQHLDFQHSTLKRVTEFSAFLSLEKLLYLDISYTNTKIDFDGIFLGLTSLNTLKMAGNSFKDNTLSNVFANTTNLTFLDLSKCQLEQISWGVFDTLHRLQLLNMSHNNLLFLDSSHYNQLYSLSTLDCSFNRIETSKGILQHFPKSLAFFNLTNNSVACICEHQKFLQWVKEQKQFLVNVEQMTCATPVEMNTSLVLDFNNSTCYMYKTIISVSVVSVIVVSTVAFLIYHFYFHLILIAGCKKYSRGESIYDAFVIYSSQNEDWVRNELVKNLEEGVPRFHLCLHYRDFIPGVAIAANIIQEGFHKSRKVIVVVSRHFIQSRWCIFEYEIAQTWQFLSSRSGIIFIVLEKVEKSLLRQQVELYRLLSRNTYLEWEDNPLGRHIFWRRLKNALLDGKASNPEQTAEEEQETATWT
mTLR4, sequence (Q9JHF9 19-160): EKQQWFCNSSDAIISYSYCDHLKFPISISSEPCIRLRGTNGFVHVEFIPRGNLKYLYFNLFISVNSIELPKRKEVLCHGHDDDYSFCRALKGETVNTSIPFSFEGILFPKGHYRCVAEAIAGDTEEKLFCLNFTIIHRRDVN

[2] = tested on: murine bone marrow-derived dendritic cells (cDC2); assay: CD80/86 surface expression in cDC2s of BMDCs; assay type: cell-based, mouse; details: 50, 100, 200 μM, 18 h
Procedure, shortened: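 Bone marrow from femur and tibia of C57BL/6J female mice was red-cell-lysed and plated at 2,000,000 cells/mL in medium with FLT3 ligand-containing supernatant, with feeding on days 3 and 6. DCs were reseeded at 2,000,000 cells/well and stimulated 18 h. Cells were Fc-blocked, stained with anti-CD80, anti-CD86 and live/dead dye, and analysed by flow cytometry as MFI in gated cDC2s.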

[3] = tested on: NF-κB signaling in RAW-Dual Tlr4-/- cells; assay: RAW-Dual Tlr4-/- NF-κB reporter; assay type: cell-based, mouse; details: 24 h
Procedure, shortened: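 RAW-Dual cells (WT or Tlr4-/-) were seeded at 100,000 cells/well in complete DMEM without selection antibiotics, 24 h before treatment. Test compounds were added for 24 h (n = 3). NF-κB-driven SEAP was read by mixing supernatant 1:4 with Quanti-Blue, incubating 6 h at 37 °C and measuring absorbance at 620 nm, blanked against water-treated wells.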

[4] = tested on: IRF signaling in RAW-Dual WT cells; assay: RAW-Dual WT IRF reporter; assay type: cell-based, mouse; details: 24 h
[5] = tested on: WT bone-marrow-derived macrophages (BMDMs); assay: Cytokine gene expression in WT BMDMs; assay type: cell-based, mouse; details: GM 2-8 mM, M 8 mM
Procedure, shortened: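 Marrow was flushed from the femur and tibia of female SPF C57BL/6J mice and red cells were lysed (NH4Cl/KHCO3). Cells at 200,000 cells/mL were differentiated for 6 days in IMDM with 20 ng/mL GM-CSF or 10% L929 supernatant, then switched to serum-free IMDM. Test compounds were added for 24 h (n = 3). Cytokine transcripts were measured by RT-qPCR (2-ΔΔCt, normalised to β-act).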

NOD2 = assay: HEK-Blue NOD2 SEAP reporter assay; assay type: cell-based, human; details: MDP, M-AE 200 nM; GM, M 20 μM; 18 h
Procedure, shortened: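 HEK-Blue hNod1 or hNod2 cells were seeded at 50,000 cells/well in DMEM/10% FBS without selection antibiotics and stimulated at once for 18 h (n = 3). Supernatant was mixed 1:4 with Quanti-Blue and incubated 6 h at 37 °C, and absorbance was read at 620 nm. Values were blanked against water-treated wells, and the respective parental Null cell readouts were subtracted.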

Tlr4-/- BMDMs [6] = assay: Cytokine secretion by Tlr4-/- BMDMs; assay type: cell-based, mouse; details: ELISA, 24 h; GM 4 mM, MDP 0.4 mM, LPS 100 ng/mL, CpG 100 nM
Procedure, shortened: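 Murine BMDMs were differentiated 6 days in complete medium with 20 ng/mL GM-CSF or 10% L929 supernatant, then switched to serum-free IMDM and stimulated 24 h. Mouse TNF-α and IL-6 in culture supernatants were quantified by sandwich ELISA. Samples were prediluted in 1% BSA in PBS, pH 7.4, where needed.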

WT BMDMs [7] = assay: Cytokine secretion by WT BMDMs; assay type: cell-based, mouse; details: GM 4 mM, PB-resin, 24 h
Procedure, shortened: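 Bone-marrow macrophages were derived from female C57BL/6J mice (GM-CSF or L929 supernatant, 6 days) and moved to serum-free IMDM. They were given 4 mM test compound or 100 ng/mL LPS for 24 h, each either untreated or first neutralised with polymyxin B resin. Supernatants were cleared at 16,000 × g and TNF-α was measured by sandwich ELISA, with samples prediluted in 1% BSA/PBS when needed.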

WT BMDMs [8] = assay: RNAseq of WT BMDMs; assay type: cell-based, mouse; details: GM 8 mM, 24 h, n = 3
Procedure, shortened: as §1

[9] = GM abundance in mouse gut after intraperitoneal injection; assay type: in vivo; details: mice, i.p. injection of GM; LC-MS
mTLR4/mMD2 (K263A / wt) = mTLR4/mMD2 (K263A / wt) (Mus musculus, UniProt Q9JHF9+Q9QUK6, K263A); assay: NF-κB SEAP in HEK-Blue Null1, mTLR4 K263A / mMD2 wt; assay type: cell-based; details: GM 0.4, 0.2 mM, 24 h
mTLR4/mMD2 (K263A / wt), sequence (Q9QUK6 26-835 K263A): as the sequence (Q9QUK6 26-835) above, with K238A counted along it
mTLR4/mMD2 (K263A / wt), sequence (Q9JHF9 19-160): as the sequence (Q9JHF9 19-160) above
Procedure, shortened: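 Point mutants of mTLR4 or mMD2 were made by site-directed mutagenesis. HEK-Blue Null1 cells were co-transfected by lipofection for 16 h with 500 ng total of mTLR4 and Myc-tagged mMD2 plasmids (1:1); mock wells received lipofection reagent only. After a medium change the next day, cells were treated for 24 h. NF-κB SEAP was measured and normalised to water-treated samples; data are mean ± s.e.m., n = 3.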

THP-1 cells = assay: Cytokine expression in THP-1 monocytes; assay type: cell-based, human; details: GM 2-8 mM
Procedure, shortened: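 THP-1 cells were kept in RPMI 1640 with 10% heat-inactivated FBS. They were seeded at 100,000 cells/well in half-serum medium and stimulated immediately, with MDP 0.4 mM as control. Total RNA was extracted and cytokine transcripts were measured by RT-qPCR; n = 4.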

Tlr4-/- C57BL/6 J mice = assay: DSS-induced colitis model in Tlr4-/- mice; assay type: in vivo, mouse; details: GM 10 mg/kg i.p. daily, 3% DSS
Procedure, shortened: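 Male SPF C57BL/6J mice aged 7–8 weeks, WT or Tlr4-/- (bred in house), were age-, weight- and sex-matched. They drank 3% (w/v) DSS water for 7 days and were then euthanised. Test compound (10 mg/kg) or PBS (5 mL/kg) was given i.p. daily from 2 days before DSS until the end. Body weight was recorded daily.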

mTLR2, sequence (Q9QUN7 25-784): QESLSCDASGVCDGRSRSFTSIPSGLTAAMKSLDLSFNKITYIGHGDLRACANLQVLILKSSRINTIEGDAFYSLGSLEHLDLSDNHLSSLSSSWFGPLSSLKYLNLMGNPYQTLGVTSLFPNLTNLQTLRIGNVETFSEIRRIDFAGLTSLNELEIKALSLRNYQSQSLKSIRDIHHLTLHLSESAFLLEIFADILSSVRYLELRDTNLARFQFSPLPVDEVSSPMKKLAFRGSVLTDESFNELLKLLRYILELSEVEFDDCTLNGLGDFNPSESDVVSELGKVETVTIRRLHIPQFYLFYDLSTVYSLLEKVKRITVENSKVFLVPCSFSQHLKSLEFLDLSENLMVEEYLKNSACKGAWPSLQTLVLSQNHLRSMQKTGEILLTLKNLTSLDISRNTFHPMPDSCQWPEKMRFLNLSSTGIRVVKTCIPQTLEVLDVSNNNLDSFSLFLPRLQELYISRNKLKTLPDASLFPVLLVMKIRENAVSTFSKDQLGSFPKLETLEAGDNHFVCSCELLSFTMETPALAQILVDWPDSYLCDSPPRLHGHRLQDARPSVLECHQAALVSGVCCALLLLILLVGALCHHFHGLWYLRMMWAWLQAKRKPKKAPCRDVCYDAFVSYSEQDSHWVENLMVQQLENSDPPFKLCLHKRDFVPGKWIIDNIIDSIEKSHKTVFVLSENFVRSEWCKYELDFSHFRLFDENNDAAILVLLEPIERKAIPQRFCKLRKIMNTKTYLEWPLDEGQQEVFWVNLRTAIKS

SMILES: CC(=O)N[C@H]1[C@H](O[C@H]2[C@H](O[C@H](C)C(=O)O)[C@@H](NC(C)=O)C(O)O[C@@H]2CO)O[C@H](CO)[C@@H](O)[C@@H]1O (stereo partly drawn) [GM, N-acetylglucosamine-β−1,4-N-acetylmuramic acid]
- Activation of HEK-Blue mTLR2 reporter cells (in words) (mTLR2): does not activate
- Cytokine and chemokine genes by RNAseq, Tlr4-/- BMDMs (Tlr4-/- BMDMs [1]): fails to induce the expression of these genes
- Activity in HEK-Blue mTLR4 reporter cells under polymyxin B titration (in words) (mTLR4; GM 1 mM, polymyxin B 0, 0.1, 1, 10 kU): unaffected by polymyxin B titration
- TLR4 stimulation in HEK-Blue mTLR4 reporter cells (in words) (mTLR4; disaccharides 0.5 or 1 mM, GM-A and GM-AE 1 mM): stimulate TLR4
- CD80/86 surface markers in cDC2 population of BMDCs (in words) [2]: upregulates CD80/86 surface marker expressions
- NF-κB signaling in RAW-Dual Tlr4-/- cells (in words) [3]: minimal activity
- IRF signaling in RAW-Dual WT cells (in words) [4]: dose-dependent activation of both NF-κB and IRF signaling
- Immuno-stimulatory activity (TNF-α, IL-6) in BMDMs (in words) [5]: dose-dependent immuno-stimulatory activity
- NOD2 activation in HEK-Blue reporter cells (in words) (NOD2): unable to activate NOD1/2
- TNF-α and IL-6 production in Tlr4-/- BMDMs (in words) (Tlr4-/- BMDMs [6]): fails to elicit increased levels of TNF-α and IL-6
- TNF-α induction in BMDMs after polymyxin B neutralization (in words) (WT BMDMs [7]): unaffected by polymyxin B neutralization
- Cytokine and chemokine genes (Il12a/b, Il6, Il1a/b, Csf3, Ccl5, Cxcl1) by RNAseq, WT BMDMs (WT BMDMs [8]): significantly upregulated
- Abundance in the mouse gut after intraperitoneal injection [9]: temporally increased its abundance in the mouse gut
- Effect of mutation mTLR4_K263 on NF-κB activity (in words) (mTLR4/mMD2 (K263A / wt)): abolished GM-triggered NF-κB activity
- Immuno-stimulatory activity in THP-1 (in words) (THP-1 cells): dose-dependent immuno-stimulatory activity
- DSS-induced colitis in Tlr4-/- mice: weight loss and colonic shortening (Tlr4-/- C57BL/6 J mice): failed to prevent weight loss and colonic shortening
- Cytoprotective responses in colitis Tlr4-/- mice (Tlr4-/- C57BL/6 J mice; RT-qPCR): No upregulation of cytoprotective responses
